Structures are written as SMILES. Hit rate of the full screen: of about 260,000 compounds, about 960 (0.37%) were called active. This is one part of a sample in which actives are shown more often than they occur. A number with no mark means an inactive call.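 How the source made its calls: active means mean E-selectin-positive cell signal at least 10% of the positive control, reached in at least 60% of replicates, without over 20% cell loss; inconclusive means no rule given, readout overlaps actives, possibly toxicity-flagged; inactive means the rest, including those meeting only one limit.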

Chain of E-selectin (Homo sapiens) (P16581 whole entry, looked up): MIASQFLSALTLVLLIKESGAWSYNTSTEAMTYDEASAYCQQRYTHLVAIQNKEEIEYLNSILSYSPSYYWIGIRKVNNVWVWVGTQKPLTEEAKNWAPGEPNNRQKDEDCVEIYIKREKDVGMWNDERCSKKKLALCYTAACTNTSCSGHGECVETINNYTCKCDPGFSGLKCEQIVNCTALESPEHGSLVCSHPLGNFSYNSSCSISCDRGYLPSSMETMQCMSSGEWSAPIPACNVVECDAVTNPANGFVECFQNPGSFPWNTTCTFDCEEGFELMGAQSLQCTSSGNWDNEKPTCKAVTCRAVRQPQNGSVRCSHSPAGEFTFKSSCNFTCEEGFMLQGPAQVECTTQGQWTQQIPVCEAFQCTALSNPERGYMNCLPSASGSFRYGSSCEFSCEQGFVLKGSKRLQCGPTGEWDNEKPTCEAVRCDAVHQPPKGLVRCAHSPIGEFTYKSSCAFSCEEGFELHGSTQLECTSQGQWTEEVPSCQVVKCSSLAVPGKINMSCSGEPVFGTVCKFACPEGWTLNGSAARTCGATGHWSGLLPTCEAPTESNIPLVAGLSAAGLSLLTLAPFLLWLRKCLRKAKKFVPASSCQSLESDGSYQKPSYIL

The target in the assay is E-selectin (Homo sapiens) (UniProt P16581). Put plainly: inducers of endothelial E-selectin expression – imaging, HUVEC, immunofluorescence imaging, single point, primary screen (AID 686992).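 Further: signal is the percent of cells scored E-selectin positive by PE staining.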 Particulars: at 7.58 µM, stronger effect = higher value, normalized: neutral wells 0, TNF-alpha wells 100. The gist of the method:
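System: HUVEC, human umbilical vein endothelial cells; quantity: 3,000 cells/well; buffer or medium: EGM-2 medium, gelatin-coated wells; dosing: single-point compound dose; detection: immunofluorescence imaging; evaluation: % PE-positive cells; benchmarks: TNF-alpha, DMSO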
Turning to `COc1ccc(C(C)(O)c2nc(-c3cc(F)cc(F)c3)cs2)cc1` (centres undefined), the activation was 0.357%.

For `C[C@H]1CN([C@@H](C)CO)C(=O)c2cccc(NC(=O)c3cnccn3)c2O[C@@H]1CN(C)Cc1ccc(Oc2ccccc2)cc1`, the activation is 0.0435%.

Consider `NC1=NC2(CCCCC2)N(c2ccc(F)cc2F)C(N)=N1`, for which the activation is 522% (active).

Regarding `O=C(c1ccccn1)N1CC2(C1)[C@@H](c1ccccc1)[C@@H](CO)N2C(=O)C1CCCCC1`, the activation is 1.98%.

On to `C[C@@H]1CN([C@H](C)CO)C(=O)c2cc(Br)cnc2O[C@@H]1CN(C)C(=O)C1CC1`, for which the activation was 118% (active).

As to `Cc1cccc(NS(=O)(=O)c2cccc(C(=O)NNC(=O)c3ccccc3O)c2)c1`, the activation was -0.07%.

Regarding `COc1ccc(NC(=O)N(C)C[C@@H]2Oc3c(NS(=O)(=O)c4cn(C)cn4)cccc3C(=O)N([C@H](C)CO)C[C@@H]2C)cc1`, the activation was -11.1%.

In the case of `O=C(N[C@H]1C=C[C@@H](CC(=O)N2CCc3ccccc3C2)O[C@@H]1CO)C1CCOCC1`, the activation is -0.136%.

`COc1cccc(C(=O)Nc2ccc3nc4n(c(=O)c3c2)CCCCC4)c1`: the activation was 0.059%.

In the case of `COCCCn1c(-c2cccs2)nc2nc3ccccc3nc21`, the activation was 42.8% (active).

`CCCCCCN1C[C@H](O)[C@@H](n2cc(C3CC3)nn2)C[C@@H]1c1ccc(Cl)cc1`: the activation was -0.106%.

Regarding `COc1ccc(OC)c(C(O)c2ncc(-c3cccc(C(F)(F)F)c3)[nH]2)c1` (centres undefined), the activation was -0.085%.

Regarding `CCCN1C[C@@H](C)[C@@H](OC)CN(C)C(=O)c2cc(NC(=O)CC(F)(F)F)ccc2OC[C@H]1C`, the activation is 0.11%.

Consider `CN1C(=O)c2cc(NC(=O)C3CCOCC3)ccc2OC[C@@H]2O[C@H](CC(=O)NCc3ccccc3F)CC[C@H]21`, for which the activation was 99.5% (active).

`CCCCCCNC(=O)O[C@H]1CN(C(=O)OC(C)C)N(C(=O)OC(C)C)[C@@H]2CN(S(=O)(=O)c3ccc(C)cc3)C[C@]12O`: the activation is 0.079%.

`CC1(C(=O)Nc2cccc3c2CCCC3)CCN1C(=O)C1(c2ccccc2)CC1` (centres undefined): the activation is 0.283%.

With `C[C@@H]1CN([C@H](C)CO)C(=O)c2cccc(NC(=O)Nc3ccccc3)c2O[C@@H]1CN(C)C(=O)NC1CCCCC1`, the activation is 0.168%.

With `COC(=O)C[C@H]1CC[C@H]2[C@H](COc3ccc(NC(=O)C4CC4)cc3C(=O)N2C)O1`, the activation is -0.049%.

Take `C[C@H]1CN([C@@H](C)CO)C(=O)Cc2cc(NC(=O)C3CC3)ccc2O[C@@H]1CN(C)S(=O)(=O)c1cccs1`: the activation is 55.7% (active).
